Reference: ChEMBL document CHEMBL4818996, “N-substituted benzimidazole acrylonitriles as in vitro tubulin polymerization inhibitors: Synthesis, biological activity and computational analysis” (Eur J Med Chem, 2021)
Calls of active or inactive are those of the source. No cut-off for these calls is given here.

Experiments:
MM1.S = test: cells; type: functional, cell-based; conditions: Homo sapiens, 72 h
CAPAN-1 = test: cells; type: functional, cell-based; conditions: Homo sapiens, CAPAN-1, 72 h
NCI-H460 = test: Antiproliferative activity against human NCI-H460 cells assessed as inhibition of cell proliferation measured after 72 hrs by real time imaging analysis; type: functional, cell-based; conditions: NCI-H460, 72 h
Summary of the method: (§1)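 Adherent cells seeded at 500–1500 per well and incubated overnight, then treated at seven concentrations from 100 to 6.4 x 10^-3 µM. Kept at 37°C for 72 h with real-time imaging every 3 h (one field per well, 10x). Growth quantified as percent confluence; IC50 calculated from area under the curve.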

K562 = test: Antiproliferative activity against human K562 cells assessed as inhibition of cell proliferation measured after 72 hrs by real time imaging analysis; type: functional, cell-based; conditions: K562, 72 h
Summary of the method: (§2)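 Suspension cells seeded at 2500–5500 per well into wells already holding compound, seven concentrations from 100 to 6.4 x 10^-3 µM. Incubated at 37°C for 72 h with imaging every 3 h (one field per well, 10x). Growth taken as percent confluence; IC50 derived from area under the curve.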

TERT-RPE1 = test: cells; type: ADME, cell-based; conditions: Homo sapiens, RPE-1, 72 h
Z-138 = test: cells; type: functional, cell-based; conditions: Homo sapiens, Z-138, 72 h
[1] = Antiproliferative activity against human DND41 cells assessed as inhibition of cell proliferation measured after 72 hrs by real time imaging analysis; type: functional, cell-based; conditions: DND41, 72 h
Summary of the method: as §2

HL-60 = test: cells; type: functional, cell-based; conditions: Homo sapiens, HL-60, 72 h
HCT-116 = test: Antiproliferative activity against human HCT-116 cells assessed as inhibition of cell proliferation measured after 72 hrs by real time imaging analysis; type: functional, cell-based; conditions: HCT-116, 72 h
Summary of the method: as §1

HEp-2 = test: Inhibition of alpha-tubulin polymerization in human HEp-2 cells assessed as disintegration of microtubule network at 0.3 to 30 uM measured after 3 hrs by DAPI staining based immunoflourescence method relative to vincristine; type: cell-based; conditions: dose 0.3-30 µM
Summary of the method: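 HEp-2 cells seeded at 15000 per well and incubated overnight, then exposed 3 h to compound or DMSO carrier. Fixed in 4% PFA and permeabilised. Stained with mouse anti-alpha-tubulin and Alexa Fluor 488 anti-mouse IgG, with DAPI nuclear counterstain. Imaged by confocal microscopy at 63x water immersion. Vincristine and docetaxel served as references.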

cells = type: ADME, cell-based; conditions: Homo sapiens, PBMC, 72 h
Tubulin (Sus scrofa) = test: Inhibition of porcine brain tubulin polymerization in presence of GTP at 30 uM measured every 60 secs for 1 hr by multiplate reader method

| Compound | IC50 (MM1.S) [µM] | IC50 (CAPAN-1) [µM] | IC50 (NCI-H460) [µM] | IC50 (K562) [µM] | IC50 (Z-138) [µM] | IC50 (HL-60) [µM] | IC50 (HCT-116) [µM] | IC50 (cells) [µM] | inhibition (Tubulin (Sus scrofa)) | IC50 (TERT-RPE1) [µM] | IC50 [1] [µM] | inhibition (HEp-2) |
| --- | --- | --- | --- | --- | --- | --- | --- | --- | --- | --- | --- | --- |
| Cn1c(/C(C#N)=C/c2cccnc2)nc2ccccc21 | > 100 | 57.1 | 59.3 | > 100 | > 100 | 58.6 | 85.1 | – | – | 60.1 | > 100 | – |
| N#C/C(=C\c1ccc[nH]1)c1nc2ccccc2n1-c1ccccc1 | > 100 | 14.2 | 27.4 | > 100 | 67.5 | 42 | 49.4 | – | – | 32.4 | 41.2 | – |
| Cn1c(/C(C#N)=C/c2ccc(Br)cc2)nc2ccccc21 | 95.7 | 20.5 | 32.1 | 57.6 | 30.7 | 24.3 | 52.2 | – | – | 47.3 | 41.3 | – |
| CN(C)c1ccc(/C=C(\C#N)c2nc3ccc(C#N)cc3n2C)cc1 | > 100 | 55.9 | > 100 | > 100 | 96.5 | 68.1 | 68.5 | – | – | 80.9 | > 100 | – |
| CC(C)Cn1c(C(C#N)=Cc2ccc([N+](=O)[O-])cc2)nc2ccccc21 | 72.9 | 30.3 | 14.8 | > 100 | 45.4 | 33.4 | 50.4 | – | – | 53.8 | 54.6 | – |
| Cn1c(/C(C#N)=C/c2cnc3ccccc3c2)nc2ccccc21 | > 100 | 66.9 | 22.4 | > 100 | 45 | 33 | > 100 | – | – | 39.4 | 49.9 | – |
| CC(C)Cn1c(C(C#N)=Cc2ccc(N(C)C)cc2)nc2ccccc21 | 1.5 | 0.3 | 0.4 | 2.1 | 0.4 | 0.3 | 0.6 | > 98.8 | Active | 4.3 | 0.2 | Active |
| CN[C@@H]1C[C@H]2O[C@@](C)([C@@H]1OC)n1c3ccccc3c3c4c(c5c6ccccc6n2c5c31)C(=O)NC4 [STAUROSPORINE] | – | – | – | 0.0768 | – | – | 0.0281 | – | – | – | 0.016 | – |
| Cn1c(/C(C#N)=C/c2ccc[nH]2)nc2ccccc21 | > 100 | 84.4 | 67.9 | > 100 | > 100 | > 100 | > 100 | – | – | > 100 | 73.7 | – |
| N#C/C(=C\c1cnc2ccccc2c1)c1nc2ccccc2n1-c1ccccc1 | 62.4 | 10 | 13.6 | > 100 | 12.6 | 15.3 | 12.4 | – | – | 12.2 | 14.1 | – |

Continued, in another order:

| IC50 (MM1.S) [µM] | IC50 (CAPAN-1) [µM] | IC50 (NCI-H460) [µM] | IC50 (K562) [µM] | IC50 (Z-138) [µM] | IC50 (HL-60) [µM] | IC50 (HCT-116) [µM] | IC50 (cells) [µM] | inhibition (Tubulin (Sus scrofa)) | Compound | IC50 (TERT-RPE1) [µM] | IC50 [1] [µM] | inhibition (HEp-2) |
| --- | --- | --- | --- | --- | --- | --- | --- | --- | --- | --- | --- | --- |
| 71 | 13.3 | 12.1 | 37 | 9.9 | 13.5 | 29 | – | – | Cn1c(/C(C#N)=C/c2c[nH]c3ccccc23)nc2ccccc21 | 27.3 | 14.9 | – |
| 35.7 | 12.9 | 12 | 39.3 | 11 | 8.6 | 16 | – | – | N#C/C(=C\c1ccc(Br)cc1)c1nc2ccccc2n1-c1ccccc1 | 22.8 | 12.3 | – |
| 0.0118 | 0.0088 | 0.0024 | 0.0152 | 0.0142 | 0.0072 | 0.0017 | – | – | CC(=O)O[C@@]12CO[C@@H]1C[C@H](O)[C@@]1(C)C(=O)[C@H](O)C3=C(C)[C@@H](OC(=O)[C@H](O)[C@@H](NC(=O)OC(C)(C)C)c4ccccc4)C[C@@](O)([C@@H](OC(=O)c4ccccc4)[C@H]21)C3(C)C [DOCETAXEL ANHYDROUS] | 0.0553 | 0.0125 | – |
| 1.3 | 0.2 | 0.6 | 1.4 | 0.4 | 0.2 | 0.4 | > 76 | Active | CC(C)Cn1c(C(C#N)=Cc2ccc(N(C)C)cc2)nc2ccc(C#N)cc21 | 1.7 | 0.3 | Active |
| 66.7 | 20.6 | 26.1 | 53.4 | 40.1 | 29.1 | 42.4 | – | – | CC(C)Cn1c(/C(C#N)=C/c2ccccc2)nc2ccccc21 | 44.9 | 60 | – |
| 24.8 | 5.1 | 5.3 | 13.6 | 12.1 | 6.7 | 7.1 | – | – | N#C/C(=C\c1c[nH]c2ccccc12)c1nc2ccccc2n1-c1ccccc1 | 12.9 | 10.1 | – |
| > 100 | 3.1 | 45.7 | > 100 | 17.4 | 10.9 | 26.8 | – | – | CN(C)c1ccc(/C=C(\C#N)c2nc3ccc(C#N)cc3n2-c2ccccc2)cc1 | 27.8 | 55.8 | – |
| 59.5 | 44 | 45.6 | > 100 | 30.2 | 31.3 | 50.6 | – | – | N#C/C(=C\c1cccnc1)c1nc2ccccc2n1-c1ccccc1 | 54.4 | 60.5 | – |
